Measured values published in ChEMBL document CHEMBL1121899, “Biological activities of photoaffinity labeling analogues of kinins and their irreversible effects on kinin receptors” (1981).
Where a SMILES comes first, the peptide text is derived from it.

Assays:
Oryctolagus cuniculus [1] = species on record: Oryctolagus cuniculus; test: The compound was tested in vitro on rabbit aorta for residual response in presence of ultraviolet light; assay type: functional
Outline: (§1)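 Aorta strips in cycloheximide were challenged twice with [des-Arg⁹]BK and checked with 3 µM noradrenaline and 0.2 µM [Sar¹]angiotensin II. They were then incubated with 100 µM (4'-amino)Phe plus the photolabel and irradiated 10 min around 365 nm (18 mW/cm²). This was done once or twice. Residual [des-Arg⁹]BK response at 60 min was expressed as percent of reference tissues.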

Oryctolagus cuniculus [2] = species on record: Oryctolagus cuniculus; test: Competitive protection towards rabbit aorta in the presence of light; assay type: functional
Outline: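 Rabbit aorta strips (B1), with cycloheximide 10 µg/mL present after 3 h equilibration. Tissue pretreated with 50 µM [Leu⁸,des-Arg⁹]BK before the photolabel, scavenger (4'-amino)Phe 100 µM, and 10 min irradiation around 365 nm (18 mW/cm²). Residual [des-Arg⁹]BK response read 60 min after treatment, relative to reference tissues.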

Oryctolagus cuniculus [3] = species on record: Oryctolagus cuniculus; test: In vitro 50 % Maximal response in rabbit aorta expressing B1 receptor; assay type: functional; details: read-out: ED50 (the source's name)
[4] = target: T1, B1 bradykinin receptor (Homo sapiens) (UniProt P46663); test: Intrinsic activity was determined; assay type: functional; details: Oryctolagus cuniculus
T1 sequence (whole entry): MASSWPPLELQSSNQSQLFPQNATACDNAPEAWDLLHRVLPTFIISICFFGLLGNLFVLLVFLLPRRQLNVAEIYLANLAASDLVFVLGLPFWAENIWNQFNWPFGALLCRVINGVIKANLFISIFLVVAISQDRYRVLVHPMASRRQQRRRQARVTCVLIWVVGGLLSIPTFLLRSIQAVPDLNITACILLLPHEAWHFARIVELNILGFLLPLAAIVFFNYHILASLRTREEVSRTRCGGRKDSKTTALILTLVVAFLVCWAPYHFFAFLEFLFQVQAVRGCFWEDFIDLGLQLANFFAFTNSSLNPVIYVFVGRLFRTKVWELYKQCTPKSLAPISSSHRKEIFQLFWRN

Oryctolagus cuniculus [5] = species on record: Oryctolagus cuniculus; test: The compound was tested in vitro on rabbit aorta for residual response in absence of ultraviolet light; assay type: functional
Outline: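 Aorta strips were treated as in the photolabeling protocol but without light, or with light alone. Residual [des-Arg⁹]BK response was measured 60 min later against reference tissues. Darkroom testing was done in triplicate for the visible-light-absorbing analogue.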

Oryctolagus cuniculus [6] = species on record: Oryctolagus cuniculus; test: The compound was tested in vitro (2.0 uM) on rabbit jugular vein for residual response in absence of ultraviolet light; assay type: functional
Outline: (§2)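 Jugular vein strips were treated exactly as in the photolabeling protocol (scavenger 100 µM (4'-amino)Phe plus analogue) but without light. Residual BK response was measured 60 min after the last treatment against reference tissues. Results were discarded if reference tissues lost over 25% sensitivity.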

[7] = target: T2, B2 bradykinin receptor (Homo sapiens) (UniProt P30411); test: In vitro 50 % Maximal response in jugular vein expressing B2 receptor; assay type: functional; details: Oryctolagus cuniculus
T2 sequence (whole entry): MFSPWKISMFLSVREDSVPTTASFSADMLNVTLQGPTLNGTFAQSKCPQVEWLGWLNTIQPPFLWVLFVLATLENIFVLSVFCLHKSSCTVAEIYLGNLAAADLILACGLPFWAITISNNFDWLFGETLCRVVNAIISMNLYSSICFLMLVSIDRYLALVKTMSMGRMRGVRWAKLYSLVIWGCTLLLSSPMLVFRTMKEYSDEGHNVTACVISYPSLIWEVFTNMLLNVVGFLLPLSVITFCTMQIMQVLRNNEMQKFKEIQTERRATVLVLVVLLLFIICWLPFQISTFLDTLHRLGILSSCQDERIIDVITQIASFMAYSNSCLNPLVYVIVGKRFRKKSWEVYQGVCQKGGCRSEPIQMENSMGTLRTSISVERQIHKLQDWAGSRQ
Outline: (§3)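 Isolated rabbit jugular vein strips were equilibrated about 2 h with protease inhibitor SQ 14225 (100 ng/mL) under incandescent light, with no UV. pD₂ was taken as −log of the half-maximal concentration. Relative affinity is given as percent of BK. Specificity was checked by desensitization with BK or an analogue. Antagonists were given as pA₂ from the ID₅₀ that reduces a double agonist dose to a single-dose response.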

[8] = target: T2, B2 bradykinin receptor (Homo sapiens); test: Percent agonistic activity in rabbit jugular vein expressing B2 receptor relative to bradykinin; assay type: functional; details: Oryctolagus cuniculus; outline: as §3
Oryctolagus cuniculus [9] = species on record: Oryctolagus cuniculus; test: The compound was tested in vitro (0.1 uM) on rabbit jugular vein for residual response in presence of ultraviolet light; assay type: functional
Outline: (§4)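 Jugular vein strips were challenged twice with BK and checked with 1 µM [Nle¹¹]substance P and 7 µM histamine. They were then incubated with 100 µM (4'-amino)Phe plus the photolabel and irradiated 10 min around 365 nm (18 mW/cm²) at maximal contraction or after 5 min. This was done once or twice. BK response at 60 min was expressed as percent of reference tissues, rechecked every 45 min.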

Oryctolagus cuniculus [10] = species on record: Oryctolagus cuniculus; test: The compound was tested in vitro (0.2 uM) on rabbit jugular vein for residual response in presence of ultraviolet light; assay type: functional; outline: as §4
[11] = tested on: B2 bradykinin receptor (Oryctolagus cuniculus); test: Agonistic activity (pD2) in rabbit jugular vein expressing B2 receptor relative to bradykinin
[12] = tested on: B2 bradykinin receptor (Oryctolagus cuniculus); test: Relative affinity against B2 receptor relative to bradykinin
Oryctolagus cuniculus [13] = species on record: Oryctolagus cuniculus; test: The compound was tested in vitro (3 uM) on rabbit jugular vein for residual response in absence of ultraviolet light; assay type: functional; outline: as §2
[14] = tested on: B2 bradykinin receptor (Oryctolagus cuniculus); test: In vitro 50 % Maximal response in jugular vein expressing B2 receptor
Oryctolagus cuniculus [15] = species on record: Oryctolagus cuniculus; test: The compound was tested (0.5 micro M) in vitro on rabbit jugular vein for residual response in presence of ultraviolet light; assay type: functional; outline: as §4
[16] = tested on: B2 bradykinin receptor (Oryctolagus cuniculus); test: In vitro 50 % Maximal response in rabbit jugular vein expressing B2 receptor
Oryctolagus cuniculus [17] = species on record: Oryctolagus cuniculus; test: The compound was tested in vitro (1.0 uM) on rabbit jugular vein for residual response in presence of ultraviolet light; assay type: functional; outline: as §4
Oryctolagus cuniculus [18] = species on record: Oryctolagus cuniculus; test: Competitive protection towards rabbit jugular vein in the presence of light; assay type: functional
Outline: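 Rabbit jugular vein strips (B2), with SQ 14225 100 ng/mL present after about 2 h equilibration. 5 µM BK added before the photolabel, scavenger (4'-amino)Phe 100 µM, and 10 min irradiation around 365 nm (18 mW/cm²). Residual BK response read 60 min after treatment, relative to reference tissues.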

Oryctolagus cuniculus [19] = species on record: Oryctolagus cuniculus; test: The compound was tested in vitro (0.1 uM) on rabbit aorta for residual response in presence of ultraviolet light; assay type: functional; details: in the assay text read “rabbit jugular vein” for “rabbit aorta”; outline: as §1

Compound | EC50 (Oryctolagus cuniculus [3]) [nM] | Alpha E [4] | ED50 [7] [nM] | Relative affinity [8] [%] | further results
NC(N)=NCCC[C@H](N)C(=O)N1CCC[C@H]1C(=O)N1CCC[C@H]1C(=O)NCC(=O)N[C@@H](Cc1ccccc1)C(=O)N[C@@H](CO)C(=O)N1CCC[C@H]1C(=O)N[C@@H](Cc1ccc([N+](=O)[O-])cc1)C(=O)O | > 100000 | – | – | – | Response (Oryctolagus cuniculus [1]): 76%; Competitive protection (Oryctolagus cuniculus [2]): 75
[N-]=[N+]=Nc1ccc(C[C@H](NC(=O)[C@@H]2CCCN2C(=O)[C@H](CO)NC(=O)[C@H](Cc2ccccc2)NC(=O)CNC(=O)[C@@H]2CCCN2C(=O)[C@@H]2CCCN2C(=O)[C@@H](N)CCCN=C(N)N)C(=O)O)cc1 | 8560 | 0 | – | – | Response (Oryctolagus cuniculus [1]): 37%; Competitive protection (Oryctolagus cuniculus [2]): 95
N#[N+]c1ccc(C[C@H](NC(=O)[C@@H]2CCCN2C(=O)[C@H](CO)NC(=O)[C@H](Cc2ccccc2)NC(=O)CNC(=O)[C@@H]2CCCN2C(=O)[C@@H]2CCCN2C(=O)[C@@H](N)CCCN=C(N)N)C(=O)O)cc1 | 824 | 1 | – | – | Response (Oryctolagus cuniculus [5]): 95%
N#[N+]c1ccc(C[C@H](NC(=O)[C@@H]2CCCN2C(=O)[C@H](CO)NC(=O)[C@H](Cc2ccccc2)NC(=O)CNC(=O)[C@@H]2CCCN2C(=O)[C@@H]2CCCN2C(=O)[C@@H](N)CCCN=C(N)N)C(=O)N[C@@H](CCCN=C(N)N)C(=O)O)cc1 (HELM PEPTIDE1{R.P.P.G.F.S.P.[N#[N+]c1ccc(C[C@H](N[*:1])C(=O)[*:2])cc1].R}$$$$V2.0) | – | 1 | 25 | 9 | Response (Oryctolagus cuniculus [6]): 94%
NC(N)=NCCC[C@H](NC(=O)[C@H](Cc1ccc([N+](=O)[O-])cc1)NC(=O)[C@@H]1CCCN1C(=O)[C@H](CO)NC(=O)[C@H](Cc1ccccc1)NC(=O)CNC(=O)[C@@H]1CCCN1C(=O)[C@@H]1CCCN1C(=O)[C@@H](N)CCCN=C(N)N)C(=O)O (HELM PEPTIDE1{R.P.P.G.F.S.P.[O=C([C@H](Cc1ccc([N+](=O)[O-])cc1)N[*:1])[*:2]].R}$$$$V2.0) | – | 1 | 6.6 | 25 | Response (Oryctolagus cuniculus [9]): 91%
[N-]=[N+]=Nc1ccc(C[C@H](NC(=O)[C@@H]2CCCN2C(=O)[C@H](CO)NC(=O)[C@H](Cc2ccccc2)NC(=O)CNC(=O)[C@@H]2CCCN2C(=O)[C@@H]2CCCN2C(=O)[C@@H](N)CCCN=C(N)N)C(=O)N[C@@H](CCCN=C(N)N)C(=O)O)cc1 (HELM PEPTIDE1{R.P.P.G.F.S.P.[[N-]=[N+]=Nc1ccc(C[C@H](N[*:1])C(=O)[*:2])cc1].R}$$$$V2.0) | – | 1 | 7 | 23 | Response (Oryctolagus cuniculus [10]): 85%
N#[N+]c1ccc(C[C@H](NC(=O)CNC(=O)[C@@H]2CCCN2C(=O)[C@@H]2CCCN2C(=O)[C@@H](N)CCCN=C(N)N)C(=O)N[C@@H](CO)C(=O)N2CCC[C@H]2C(=O)N[C@@H](Cc2ccccc2)C(=O)N[C@@H](CCCN=C(N)N)C(=O)O)cc1 (HELM PEPTIDE1{R.P.P.G.[N#[N+]c1ccc(C[C@H](N[*:1])C(=O)[*:2])cc1].S.P.F.R}$$$$V2.0) | – | 1 | 25 | – | pD [11]: 7.73 M; Relative affinity [12]: 9%; Response (Oryctolagus cuniculus [13]): 92%
NC(N)=NCCC[C@H](NC(=O)[C@H](Cc1ccccc1)NC(=O)[C@@H]1CCCN1C(=O)[C@H](CO)NC(=O)[C@H](Cc1ccc([N+](=O)[O-])cc1)NC(=O)CNC(=O)[C@@H]1CCCN1C(=O)[C@@H]1CCCN1C(=O)[C@@H](N)CCCN=C(N)N)C(=O)O (HELM PEPTIDE1{R.P.P.G.[O=C([C@H](Cc1ccc([N+](=O)[O-])cc1)N[*:1])[*:2]].S.P.F.R}$$$$V2.0) | – | 1 | – | 7 | ED50 [14]: 24 nM; Response (Oryctolagus cuniculus [15]): 88%; pD [16]: 7.62 M
[N-]=[N+]=Nc1ccc(/N=N/c2cc(C[C@H](NC(=O)CNC(=O)[C@@H]3CCCN3C(=O)[C@@H]3CCCN3C(=O)[C@@H](N)CCCN=C(N)N)C(=O)N[C@@H](CO)C(=O)N3CCC[C@H]3C(=O)N[C@@H](Cc3ccccc3)C(=O)O)ccc2O)cc1 (HELM PEPTIDE1{R.P.P.G.[[N-]=[N+]=Nc1ccc(/N=N/c2cc(C[C@H](N[*:1])C(=O)[*:2])ccc2O)cc1].S.P.F}$$$$V2.0) | 1280 | 1 | – | – | Response (Oryctolagus cuniculus [1]): 69%
[N-]=[N+]=Nc1ccc(C[C@H](NC(=O)CNC(=O)[C@@H]2CCCN2C(=O)[C@@H]2CCCN2C(=O)[C@@H](N)CCCNC(=N)N)C(=O)N[C@@H](CO)C(=O)N2CCC[C@H]2C(=O)N[C@@H](Cc2ccccc2)C(=O)N[C@@H](CCCNC(=N)N)C(=O)O)cc1 (HELM PEPTIDE1{R.P.P.G.[[N-]=[N+]=Nc1ccc(C[C@H](N[*:1])C(=O)[*:2])cc1].S.P.F.R}$$$$V2.0) | – | 1 | 10 | 17 | Response (Oryctolagus cuniculus [17]): 44%; Competitive protection (Oryctolagus cuniculus [18]): 91
H-RPPGFSPFR-OH [BRADYKININ] | – | 1 | 1.65 | 100 | Response (Oryctolagus cuniculus [19]): 92%
